{"source": "paper PMC5715471", "about": "(ACS chemical neuroscience, 2017)", "key": {"Beta1": {"molecular_target": "Beta1 (Homo sapiens, UniProt P08588)", "sequence (P08588 whole entry)": "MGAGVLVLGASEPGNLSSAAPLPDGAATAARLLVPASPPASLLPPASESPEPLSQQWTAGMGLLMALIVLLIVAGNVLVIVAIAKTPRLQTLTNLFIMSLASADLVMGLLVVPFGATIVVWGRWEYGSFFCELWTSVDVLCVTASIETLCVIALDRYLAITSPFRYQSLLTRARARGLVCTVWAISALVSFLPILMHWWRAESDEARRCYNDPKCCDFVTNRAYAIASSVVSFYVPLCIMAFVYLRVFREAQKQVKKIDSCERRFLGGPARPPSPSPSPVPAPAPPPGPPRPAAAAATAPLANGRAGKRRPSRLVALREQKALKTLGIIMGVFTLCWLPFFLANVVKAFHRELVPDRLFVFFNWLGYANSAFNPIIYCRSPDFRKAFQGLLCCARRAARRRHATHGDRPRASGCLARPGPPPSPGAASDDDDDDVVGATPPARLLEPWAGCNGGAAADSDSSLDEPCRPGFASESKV", "experiment": "PDSP radioligand binding, Beta1", "settings": "10 μM"}, "Alpha1a": {"molecular_target": "Alpha1a (Homo sapiens, UniProt P35348)", "experiment": "PDSP radioligand binding, Alpha1a", "settings": "10 μM"}, "M1": {"molecular_target": "M1 (Homo sapiens, UniProt P11229)", "experiment": "PDSP radioligand binding, M1", "settings": "10 μM"}, "A4B4": {"molecular_target": "A4B4 (Rattus norvegicus, UniProt P09483+P12392)", "experiment": "PDSP radioligand binding, A4B4", "settings": "10 μM"}, "Alpha2b": {"molecular_target": "Alpha2b (Homo sapiens, UniProt P18089)", "experiment": "PDSP radioligand binding, Alpha2b", "settings": "10 μM"}, "D5": {"molecular_target": "D5 (Homo sapiens, UniProt P21918)", "experiment": "PDSP radioligand binding, D5", "settings": "10 μM"}, "5HT5a": {"molecular_target": "5HT5a (Homo sapiens, UniProt P47898)", "sequence (P47898 whole entry)": "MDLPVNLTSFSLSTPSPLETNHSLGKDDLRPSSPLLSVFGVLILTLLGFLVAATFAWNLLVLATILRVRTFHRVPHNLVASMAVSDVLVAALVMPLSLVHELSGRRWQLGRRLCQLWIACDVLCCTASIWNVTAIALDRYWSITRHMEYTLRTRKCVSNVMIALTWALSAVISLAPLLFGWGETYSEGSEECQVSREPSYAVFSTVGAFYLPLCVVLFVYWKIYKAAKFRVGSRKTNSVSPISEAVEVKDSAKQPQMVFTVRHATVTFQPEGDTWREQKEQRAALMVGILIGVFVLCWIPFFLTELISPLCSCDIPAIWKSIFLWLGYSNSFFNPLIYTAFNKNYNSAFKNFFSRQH", "experiment": "PDSP radioligand binding, 5HT5a", "settings": "10 μM"}, "D2": {"molecular_target": "D2 (Homo sapiens, UniProt P14416)", "experiment": "PDSP radioligand binding, D2", "settings": "10 μM"}, "[1]": {"system": "mouse spared nerve injury (SNI) model", "experiment": "Mechanical sensitivity", "assay_type": "in vivo", "procedure,_shortened": "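Male C57Bl6/J SNI mice, hindpaw mechanical hypersensitivity confirmed 2 weeks post-surgery. Tail-vein IV injection in 100 μL sterile saline (DMSO stock diluted; vehicle DMSO-matched): test compound 10 mg/kg, gabapentin 100 mg/kg, or vehicle, n = 6 each. Blinded von Frey testing (modified up–down) at set time points. Mean ± SEM; two-way ANOVA with Bonferroni post hoc.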"}, "5HT1A": {"molecular_target": "5HT1A (Homo sapiens, UniProt P08908)", "experiment": "PDSP radioligand binding, 5HT1A", "settings": "10 μM"}, "M4": {"molecular_target": "M4 (Homo sapiens, UniProt P08173)", "experiment": "PDSP radioligand binding, M4", "settings": "10 μM"}, "5HT2C": {"molecular_target": "5HT2C (Homo sapiens, UniProt P28335)", "sequence (P28335 33-458)": "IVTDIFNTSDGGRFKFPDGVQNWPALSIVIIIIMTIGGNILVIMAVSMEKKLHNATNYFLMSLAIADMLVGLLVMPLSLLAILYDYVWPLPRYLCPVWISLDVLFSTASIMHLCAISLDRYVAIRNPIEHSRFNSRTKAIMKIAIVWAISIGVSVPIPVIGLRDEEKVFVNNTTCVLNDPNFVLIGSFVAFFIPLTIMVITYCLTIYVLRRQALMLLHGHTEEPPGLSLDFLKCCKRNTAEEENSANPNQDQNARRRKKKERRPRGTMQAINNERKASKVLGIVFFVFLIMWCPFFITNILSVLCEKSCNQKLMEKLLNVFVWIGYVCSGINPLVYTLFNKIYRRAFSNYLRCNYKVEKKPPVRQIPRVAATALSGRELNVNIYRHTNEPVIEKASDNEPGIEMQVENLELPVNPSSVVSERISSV", "experiment": "PDSP radioligand binding, 5HT2C", "settings": "10 μM"}, "[2]": {"system": "mouse spared nerve injury (SNI) model", "experiment": "Mechanical sensitivity", "assay_type": "in vivo", "procedure,_shortened": "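Male C57Bl6/J mice with SNI (peroneal and tibial sciatic branches cut, sural spared), confirmed hypersensitive 2 weeks post-surgery and screened 21–60 days after SNI. Single intrathecal 10 μg in 5 μL saline (DMSO <5%, vehicle DMSO-matched). Blinded hindpaw von Frey, modified up–down, at set times. n = 4–11. Mean ± SEM; two-way ANOVA with Bonferroni. Repeat injections ≥14 days apart.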", "remark": "listed apart in the source"}, "σ2R/Tmem97": {"molecular_target": "T1, σ2R/Tmem97 (Rattus norvegicus, UniProt Q5U3Y7)", "T1 sequence (Q5U3Y7 1-176)": "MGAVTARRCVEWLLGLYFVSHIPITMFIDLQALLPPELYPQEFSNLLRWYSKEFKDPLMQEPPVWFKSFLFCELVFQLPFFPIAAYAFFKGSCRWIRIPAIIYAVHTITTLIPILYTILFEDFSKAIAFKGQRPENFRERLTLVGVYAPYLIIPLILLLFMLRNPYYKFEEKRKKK", "experiment": "Sigma 2 receptor competition binding with [3H]-ditolylguanidine", "settings": "σ2R from rat PC12 cells"}, "5HT1D": {"molecular_target": "5HT1D (Homo sapiens, UniProt P28221)", "experiment": "PDSP radioligand binding, 5HT1D", "settings": "10 μM"}, "NET": {"molecular_target": "NET (Homo sapiens, UniProt P23975)", "sequence (P23975 whole entry)": "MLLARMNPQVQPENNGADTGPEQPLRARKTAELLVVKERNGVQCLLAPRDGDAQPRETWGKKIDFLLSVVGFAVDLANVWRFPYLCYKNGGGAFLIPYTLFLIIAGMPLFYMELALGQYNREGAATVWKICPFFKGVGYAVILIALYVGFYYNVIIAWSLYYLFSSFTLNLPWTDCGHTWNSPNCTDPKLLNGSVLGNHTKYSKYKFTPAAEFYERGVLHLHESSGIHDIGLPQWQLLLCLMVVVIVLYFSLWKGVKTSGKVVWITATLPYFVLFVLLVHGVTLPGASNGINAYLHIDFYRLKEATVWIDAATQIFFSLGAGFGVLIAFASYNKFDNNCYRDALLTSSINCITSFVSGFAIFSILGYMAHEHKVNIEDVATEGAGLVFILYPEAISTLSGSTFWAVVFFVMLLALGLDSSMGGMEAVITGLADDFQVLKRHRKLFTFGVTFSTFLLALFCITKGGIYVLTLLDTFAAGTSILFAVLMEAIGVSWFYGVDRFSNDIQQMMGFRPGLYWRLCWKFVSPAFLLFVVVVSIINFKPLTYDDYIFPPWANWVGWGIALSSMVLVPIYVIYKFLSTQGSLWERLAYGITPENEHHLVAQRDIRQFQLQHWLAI", "experiment": "PDSP radioligand binding, NET"}, "calcium channel": {"molecular_target": "calcium channel", "experiment": "PDSP radioligand binding, calcium channel"}, "D1": {"molecular_target": "D1 (Homo sapiens, UniProt P21728)", "experiment": "PDSP radioligand binding, D1", "settings": "10 μM"}, "M2": {"molecular_target": "M2 (Homo sapiens, UniProt P08172)", "experiment": "PDSP radioligand binding, M2", "settings": "10 μM"}, "5HT1e": {"molecular_target": "5HT1e (Homo sapiens, UniProt P28566)", "experiment": "PDSP radioligand binding, 5HT1e", "settings": "10 μM"}, "NMDA": {"molecular_target": "NMDA", "experiment": "PDSP radioligand binding, NMDA"}, "5HT2B": {"molecular_target": "5HT2B (Homo sapiens, UniProt P41595)", "sequence (P41595 whole entry)": "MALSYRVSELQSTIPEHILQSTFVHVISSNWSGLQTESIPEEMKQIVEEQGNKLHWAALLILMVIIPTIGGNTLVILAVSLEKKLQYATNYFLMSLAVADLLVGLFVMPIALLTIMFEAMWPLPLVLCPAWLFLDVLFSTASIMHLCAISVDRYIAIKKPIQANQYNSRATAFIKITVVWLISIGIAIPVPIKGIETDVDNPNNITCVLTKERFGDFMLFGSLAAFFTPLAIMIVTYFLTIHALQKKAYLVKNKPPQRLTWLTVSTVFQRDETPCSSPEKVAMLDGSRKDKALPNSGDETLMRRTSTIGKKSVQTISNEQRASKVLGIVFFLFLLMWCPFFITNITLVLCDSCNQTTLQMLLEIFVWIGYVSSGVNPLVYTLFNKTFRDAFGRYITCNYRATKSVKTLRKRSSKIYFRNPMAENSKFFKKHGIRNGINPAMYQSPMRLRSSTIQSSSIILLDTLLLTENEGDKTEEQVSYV", "experiment": "PDSP radioligand binding, 5HT2B", "settings": "10 μM"}, "V2": {"molecular_target": "V2 (Homo sapiens, UniProt P30518)", "experiment": "PDSP radioligand binding, V2"}, "SNI mice": {"system": "SNI mice", "experiment": "Rotorod test of motor performance", "assay_type": "in vivo, mouse", "settings": "IV 10 mg/kg, 48 h after injection, third trial", "procedure,_shortened": "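SNI mice given IV vehicle or test compound 10 mg/kg in sterile saline, tested 48 h later. Automated rotorod accelerating to 40 rpm over 200 s. Two training runs; latency to fall recorded on third trial. n = 6 per group; two-tailed t test.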"}, "Alpha1d": {"molecular_target": "Alpha1d (Homo sapiens, UniProt P25100)", "experiment": "PDSP radioligand binding, Alpha1d", "settings": "10 μM"}, "GabaA": {"system": "GabaA", "experiment": "PDSP radioligand binding, GabaA", "settings": "10 μM"}, "A2B4": {"molecular_target": "A2B4 (Rattus norvegicus, UniProt P12389+P12392)", "sequence (P12389 28-511)": "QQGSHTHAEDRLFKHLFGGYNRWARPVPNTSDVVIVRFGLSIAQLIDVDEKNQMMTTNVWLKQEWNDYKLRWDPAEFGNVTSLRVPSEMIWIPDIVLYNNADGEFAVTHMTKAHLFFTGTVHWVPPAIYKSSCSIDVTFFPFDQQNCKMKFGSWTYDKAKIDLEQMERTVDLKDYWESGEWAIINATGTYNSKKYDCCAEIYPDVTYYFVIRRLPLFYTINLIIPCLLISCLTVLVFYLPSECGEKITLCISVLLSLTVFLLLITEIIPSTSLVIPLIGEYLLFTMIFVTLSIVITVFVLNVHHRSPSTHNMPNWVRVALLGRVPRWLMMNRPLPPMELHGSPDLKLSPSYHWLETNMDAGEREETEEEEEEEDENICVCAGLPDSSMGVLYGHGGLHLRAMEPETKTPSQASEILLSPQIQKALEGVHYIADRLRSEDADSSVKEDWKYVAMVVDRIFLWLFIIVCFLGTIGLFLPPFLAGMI", "sequence (P12392 21-495)": "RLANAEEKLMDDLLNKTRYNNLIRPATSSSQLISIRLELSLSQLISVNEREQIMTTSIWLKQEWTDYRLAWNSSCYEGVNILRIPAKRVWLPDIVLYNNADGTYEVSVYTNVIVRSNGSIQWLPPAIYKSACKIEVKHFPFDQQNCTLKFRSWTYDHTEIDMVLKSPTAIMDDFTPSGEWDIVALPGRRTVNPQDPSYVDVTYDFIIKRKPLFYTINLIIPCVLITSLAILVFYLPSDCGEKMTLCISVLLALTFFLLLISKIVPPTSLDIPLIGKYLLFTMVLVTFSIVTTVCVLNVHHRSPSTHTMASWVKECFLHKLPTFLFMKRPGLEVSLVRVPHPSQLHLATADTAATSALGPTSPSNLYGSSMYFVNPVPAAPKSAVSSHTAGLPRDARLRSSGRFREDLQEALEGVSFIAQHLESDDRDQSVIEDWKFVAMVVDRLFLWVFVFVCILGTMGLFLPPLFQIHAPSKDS", "experiment": "PDSP radioligand binding, A2B4", "settings": "10 μM"}, "5HT1B": {"molecular_target": "5HT1B (Homo sapiens, UniProt P28222)", "experiment": "PDSP radioligand binding, 5HT1B", "settings": "10 μM"}, "V1A": {"molecular_target": "V1A (Homo sapiens, UniProt P37288)", "experiment": "PDSP radioligand binding, V1A"}, "D3": {"molecular_target": "D3 (Homo sapiens, UniProt P35462)", "sequence (P35462 whole entry)": "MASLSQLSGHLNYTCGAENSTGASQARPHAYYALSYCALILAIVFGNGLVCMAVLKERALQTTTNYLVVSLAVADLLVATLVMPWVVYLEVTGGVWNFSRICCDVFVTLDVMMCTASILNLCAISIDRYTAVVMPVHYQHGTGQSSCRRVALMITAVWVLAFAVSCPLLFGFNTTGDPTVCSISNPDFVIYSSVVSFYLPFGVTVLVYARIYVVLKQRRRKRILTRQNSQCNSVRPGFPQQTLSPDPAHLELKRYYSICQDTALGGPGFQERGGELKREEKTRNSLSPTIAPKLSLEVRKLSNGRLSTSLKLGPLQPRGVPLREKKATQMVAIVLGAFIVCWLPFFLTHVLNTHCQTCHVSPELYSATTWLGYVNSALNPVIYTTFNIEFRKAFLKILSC", "experiment": "PDSP radioligand binding, D3", "settings": "10 μM"}, "D4": {"molecular_target": "D4 (Homo sapiens, UniProt P21917)", "experiment": "PDSP radioligand binding, D4", "settings": "10 μM"}, "A3B4": {"molecular_target": "A3B4 (Rattus norvegicus, UniProt P04757+P12392)", "sequence (P04757 26-499)": "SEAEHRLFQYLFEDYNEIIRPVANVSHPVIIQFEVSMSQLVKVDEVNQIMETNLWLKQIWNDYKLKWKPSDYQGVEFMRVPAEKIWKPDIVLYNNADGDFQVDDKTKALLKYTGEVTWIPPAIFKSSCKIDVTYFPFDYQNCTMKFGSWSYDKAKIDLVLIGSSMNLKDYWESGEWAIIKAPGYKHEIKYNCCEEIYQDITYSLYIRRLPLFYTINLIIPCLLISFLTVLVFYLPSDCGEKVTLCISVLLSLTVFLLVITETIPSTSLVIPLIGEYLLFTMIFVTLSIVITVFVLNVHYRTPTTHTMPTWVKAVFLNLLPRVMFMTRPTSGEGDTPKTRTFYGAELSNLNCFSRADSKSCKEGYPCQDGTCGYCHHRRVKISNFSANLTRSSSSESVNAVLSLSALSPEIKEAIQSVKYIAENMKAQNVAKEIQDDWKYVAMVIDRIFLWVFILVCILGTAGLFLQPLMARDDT", "sequence (P12392 21-495)": "as the sequence (P12392 21-495) above", "experiment": "PDSP radioligand binding, A3B4", "settings": "10 μM"}, "BZP rat brain": {"system": "BZP rat brain", "experiment": "PDSP radioligand binding, BZP rat brain", "settings": "10 μM"}, "5HT3": {"molecular_target": "5HT3 (Homo sapiens, UniProt P46098)", "experiment": "PDSP radioligand binding, 5HT3", "settings": "10 μM"}, "M5": {"molecular_target": "M5 (Homo sapiens, UniProt P08912)", "experiment": "PDSP radioligand binding, M5", "settings": "10 μM"}, "5HT7": {"molecular_target": "5HT7 (Homo sapiens, UniProt P34969)", "experiment": "PDSP radioligand binding, 5HT7", "settings": "10 μM"}, "A7": {"system": "A7", "experiment": "PDSP radioligand binding, A7", "settings": "10 μM"}, "5HT6": {"molecular_target": "5HT6 (Homo sapiens, UniProt P50406)", "sequence (P50406 whole entry)": "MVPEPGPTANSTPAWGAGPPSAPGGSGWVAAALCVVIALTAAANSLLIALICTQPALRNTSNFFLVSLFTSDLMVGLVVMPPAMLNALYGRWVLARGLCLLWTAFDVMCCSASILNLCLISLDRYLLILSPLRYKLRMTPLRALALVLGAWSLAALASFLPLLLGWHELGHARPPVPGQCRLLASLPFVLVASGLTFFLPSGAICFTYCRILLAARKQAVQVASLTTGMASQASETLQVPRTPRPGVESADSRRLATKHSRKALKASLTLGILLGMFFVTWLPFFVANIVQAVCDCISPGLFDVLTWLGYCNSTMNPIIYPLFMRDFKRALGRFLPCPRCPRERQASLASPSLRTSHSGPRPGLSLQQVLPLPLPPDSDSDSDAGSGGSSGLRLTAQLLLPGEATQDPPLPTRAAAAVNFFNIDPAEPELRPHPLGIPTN", "experiment": "PDSP radioligand binding, 5HT6", "settings": "10 μM"}}, "data": [{"smiles": "OCCCN1CCCC2CC1c1cc(-c3ccc(C(F)(F)F)cc3)ccc12", "note": "(racemic) [UKH-1114, (±)-9-(4-(Trifluoromethyl)phenyl)-3,4,5,6-tetrahydro-1,6-methanobenzo[c]azocin-2(1H)-yl)propan-1-ol]", "values": [{"measurement": "inhibition of radioligand binding (Ki column, footnote a)", "setting": "Beta1", "result": "^a (<50% inhibition of radioligand binding at 10 μM)"}, {"measurement": "inhibition of radioligand binding (Ki column, footnote a)", "setting": "Alpha1a", "result": "^a (<50% inhibition of radioligand binding at 10 μM)"}, {"measurement": "inhibition of radioligand binding (Ki column, footnote a)", "setting": "M1", "result": "^a (<50% inhibition of radioligand binding at 10 μM)"}, {"measurement": "inhibition of radioligand binding (Ki column, footnote a)", "setting": "A4B4", "result": "^a (<50% inhibition of radioligand binding at 10 μM)"}, {"measurement": "inhibition of radioligand binding (Ki column, footnote a)", "setting": "Alpha2b", "result": "^a (<50% inhibition of radioligand binding at 10 μM)"}, {"measurement": "inhibition of radioligand binding (Ki column, footnote a)", "setting": "D5", "result": "^a (<50% inhibition of radioligand binding at 10 μM)"}, {"measurement": "inhibition of radioligand binding (Ki column, footnote a)", "setting": "5HT5a", "result": "^a (<50% inhibition of radioligand binding at 10 μM)"}, {"measurement": "inhibition of radioligand binding (Ki column, footnote a)", "setting": "D2", "result": "^a (<50% inhibition of radioligand binding at 10 μM)"}, {"measurement": "effect on SNI-induced mechanical hypersensitivity", "setting": "[1]; IV 10 mg/kg", "result": "complete reversal of mechanical hypersensitivity"}, {"measurement": "duration of relief of mechanical hypersensitivity", "setting": "[1]; systemic 10 mg/kg", "result": 48, "unit": "h"}, {"measurement": "peak magnitude of effect compared with gabapentin", "setting": "[1]; systemic 10 mg/kg vs gabapentin 100 mg/kg", "result": "equivalent to 100 mg/kg gabapentin"}, {"measurement": "inhibition of radioligand binding (Ki column, footnote a)", "setting": "5HT1A", "result": "^a (<50% inhibition of radioligand binding at 10 μM)"}, {"measurement": "inhibition of radioligand binding (Ki column, footnote a)", "setting": "M4", "result": "^a (<50% inhibition of radioligand binding at 10 μM)"}, {"measurement": "inhibition of radioligand binding (Ki column, footnote a)", "setting": "5HT2C", "result": "^a (<50% inhibition of radioligand binding at 10 μM)"}, {"measurement": "time of peak relief of mechanical hypersensitivity after dosing", "setting": "[2]; IT", "result": 48, "unit": "h"}, {"measurement": "effect on SNI-induced mechanical hypersensitivity", "setting": "[2]; single IT injection, 10 μg, vs vehicle", "result": "significant antimechanical hypersensitivity effects at either 24 or 48 h"}, {"measurement": "affinity at σ2R/Tmem97 (in words)", "setting": "σ2R/Tmem97", "result": "high affinity"}, {"measurement": "inhibition of radioligand binding (Ki column, footnote a)", "setting": "5HT1D", "result": "^a (<50% inhibition of radioligand binding at 10 μM)"}, {"measurement": "Ki", "setting": "NET", "result": 1.05, "unit": "µM"}, {"measurement": "Ki", "setting": "calcium channel", "result": "> 10", "unit": "µM"}, {"measurement": "inhibition of radioligand binding (Ki column, footnote a)", "setting": "D1", "result": "^a (<50% inhibition of radioligand binding at 10 μM)"}, {"measurement": "inhibition of radioligand binding (Ki column, footnote a)", "setting": "M2", "result": "^a (<50% inhibition of radioligand binding at 10 μM)"}, {"measurement": "inhibition of radioligand binding (Ki column, footnote a)", "setting": "5HT1e", "result": "^a (<50% inhibition of radioligand binding at 10 μM)"}, {"measurement": "Ki", "setting": "NMDA", "result": 6.72, "unit": "µM"}, {"measurement": "inhibition of radioligand binding (Ki column, footnote a)", "setting": "5HT2B", "result": "^a (<50% inhibition of radioligand binding at 10 μM)"}, {"measurement": "Ki", "setting": "V2", "result": "> 10", "unit": "µM"}, {"measurement": "effect on motor performance (latency to fall, rotorod)", "setting": "SNI mice", "result": "no effect"}, {"measurement": "inhibition of radioligand binding (Ki column, footnote a)", "setting": "Alpha1d", "result": "^a (<50% inhibition of radioligand binding at 10 μM)"}, {"measurement": "inhibition of radioligand binding (Ki column, footnote a)", "setting": "GabaA", "result": "^a (<50% inhibition of radioligand binding at 10 μM)"}, {"measurement": "inhibition of radioligand binding (Ki column, footnote a)", "setting": "A2B4", "result": "^a (<50% inhibition of radioligand binding at 10 μM)"}, {"measurement": "inhibition of radioligand binding (Ki column, footnote a)", "setting": "5HT1B", "result": "^a (<50% inhibition of radioligand binding at 10 μM)"}, {"measurement": "Ki", "setting": "V1A", "result": "> 10", "unit": "µM"}, {"measurement": "inhibition of radioligand binding (Ki column, footnote a)", "setting": "D3", "result": "^a (<50% inhibition of radioligand binding at 10 μM)"}, {"measurement": "inhibition of radioligand binding (Ki column, footnote a)", "setting": "D4", "result": "^a (<50% inhibition of radioligand binding at 10 μM)"}, {"measurement": "inhibition of radioligand binding (Ki column, footnote a)", "setting": "A3B4", "result": "^a (<50% inhibition of radioligand binding at 10 μM)"}, {"measurement": "inhibition of radioligand binding (Ki column, footnote a)", "setting": "BZP rat brain", "result": "^a (<50% inhibition of radioligand binding at 10 μM)"}, {"measurement": "inhibition of radioligand binding (Ki column, footnote a)", "setting": "5HT3", "result": "^a (<50% inhibition of radioligand binding at 10 μM)"}, {"measurement": "inhibition of radioligand binding (Ki column, footnote a)", "setting": "M5", "result": "^a (<50% inhibition of radioligand binding at 10 μM)"}, {"measurement": "inhibition of radioligand binding (Ki column, footnote a)", "setting": "5HT7", "result": "^a (<50% inhibition of radioligand binding at 10 μM)"}, {"measurement": "inhibition of radioligand binding (Ki column, footnote a)", "setting": "A7", "result": "^a (<50% inhibition of radioligand binding at 10 μM)"}, {"measurement": "inhibition of radioligand binding (Ki column, footnote a)", "setting": "5HT6", "result": "^a (<50% inhibition of radioligand binding at 10 μM)"}]}]}
